Source: ChEMBL document CHEMBL1681787, “Synthesis and anti-HSV-1 activity of new 1,2,3-triazole derivatives” (Bioorg Med Chem, 2011)

What was measured:
[1] = system: Human alphaherpesvirus 1; experiment: Antiviral activity against 5 MOI Herpes simplex viruses 1 infected in vero cells after 24 hrs by viral plaque number reduction assay; format: functional, organism-based; details: Human alphaherpesvirus 1, Vero
Outline: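 Vero cells in 6-well plates infected with HSV-1 at MOI 5 for 1 h at 37 °C, then treated with test compounds. After 24 h infected cells lysed, supernatant harvested and titred by plaque assay. IC50 = concentration inhibiting 50% of plaque formation versus untreated controls. Acyclovir positive control. Triplicate independent experiments.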

[2] = Selectivity index, ratio of CC50 for african green monkey vero cells to IC50 for Herpes simplex viruses 1; format: functional
Outline: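 Selectivity index computed as CC50 (XTT assay in Vero cells, 72 h) divided by IC50 (plaque number reduction against HSV-1 in Vero cells).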

[3] = system: Human alphaherpesvirus 1; experiment: Antiviral activity against Herpes simplex viruses 1 infected in vero cells assessed as inhibition of viral replication at 50 uM after 72 hrs by XTT assay; format: functional; details: Human alphaherpesvirus 1, Vero
Outline: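 Vero monolayers (10⁴ cells/well) infected with HSV-1 at 100 CCID50/well for 1 h. Inoculum removed, cells washed, medium with 50 µM compound added; acyclovir 50 µM as control. After 72 h XTT/PMS added to measure protection from virus-induced cytopathic effect. Means of triplicate experiments.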

[4] = Cytotoxicity against african green monkey Vero cells after 72 hrs by XTT assay; format: cell-based; details: chlorocebus sabaeus
Outline: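 Vero cells (10⁴ cells/well; DMEM, 5% FBS, 37 °C, 5% CO2) exposed to a range of compound concentrations for 72 h. XTT (2.5 mg/mL final) added with PMS 32 µg/mL, 4 h incubation, absorbance read at 492 nm with 620 nm reference. CC50 obtained by linear regression of dose-response curves; acyclovir included.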

Row | IC50 [1] | SMILES | Ratio CC50/IC50 [2] | inhibition at 50 µM [3] | CC50 at 72 h [4]
1 | 1.26 µM | Cc1c(C(=O)NNS(=O)(=O)c2ccccc2)nnn1Nc1cc(Cl)ccc1Cl | 932 | 71% | 1170 µM
2 | 37 µM | COc1ccc(S(=O)(=O)NNC(=O)c2nnn(Nc3ccc(Br)cc3)c2C)cc1 | 26 | 77% | 971 µM
3 |  | Cc1ccc(S(=O)(=O)NNC(=O)c2nnn(Nc3ccccc3)c2C)cc1 |  | 37% | 
4 |  | Cc1c(C(=O)NNS(=O)(=O)c2ccccc2)nnn1Nc1ccc(Br)cc1 |  | 31% | 
5 |  | Cc1c(C(=O)NNS(=O)(=O)c2ccccc2)nnn1Nc1ccc(Cl)cc1 |  | 57% | 
6 | 1.3 µM | Cc1ccc(S(=O)(=O)NNC(=O)c2nnn(Nc3ccc(F)cc3)c2C)cc1 | 974 | 88% | 1270 µM
7 |  | COc1ccc(S(=O)(=O)NNC(=O)c2nnn(Nc3ccccc3)c2C)cc1 |  | 54% | 
8 | 19 µM | Cc1c(C(=O)NNS(=O)(=O)c2ccccc2)nnn1Nc1ccccc1 | 80 | 79% | 1510 µM
9 |  | Cc1ccc(S(=O)(=O)NNC(=O)c2nnn(Nc3ccc(Br)cc3)c2C)cc1 |  | 69% | 
10 | 0.99 µM | Nc1nc2c(ncn2COCCO)c(=O)[nH]1 [ACYCLOVIR] | 869 | 95% | 860 µM
